Tests used:
[1] = tested on: Semliki Forest virus; test: Effect against semliki forest virus infection in mice at an ip dose of 100 mg/kg; 6/12; assay type: functional; details: route intraperitoneal
Procedure, shortened: (§1)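 Female Swiss Webster mice (about 20 g) received compound or placebo ip in aqueous 2% sodium bicarbonate as half-daily doses at -24 and -18 h before virus. […] Read-outs were survivors/total over 21 days and mean survival time of mice that died. Mice dying within a day or two of dosing were excluded. Significance was by two-tailed Fisher exact test.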

[2] = organism: Mus musculus; test: Ability to activate CBA/CaJ Mice spleen cells to proliferate in vitro by measuring new DNA synthesis in a [3H]thymidine incorporation assay at 0 mM; assay type: functional
Procedure, shortened: (§2)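 Spleen cells from CBA/CaJ mice, 1 × 10^5 per 0.2 mL, cultured with compound for 48 h in total. [3H]thymidine (0.5 μCi/0.02 mL) was added after 24 h, then cells were harvested and uptake was counted in a β-counter. Results are CPM as mean ± SD of quadruplicate assays.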

[3] = tested on: Semliki Forest virus; test: Effect against semliki forest virus infection in mice at an ip dose of 200 mg/kg; 3/12; assay type: functional; details: route intraperitoneal; procedure, shortened: as §1
[4] = organism: Mus musculus; test: Ability to activate CBA/CaJ Mice spleen cells to proliferate in vitro by measuring new DNA synthesis in a [3H]thymidine incorporation assay at 0.20 mM; assay type: functional; procedure, shortened: as §2
[5] = organism: Mus musculus; test: Ability to activate CBA/CaJ Mice spleen cells to proliferate in vitro by measuring new DNA synthesis in a [3H]thymidine incorporation assay at 0.01 mM; assay type: functional; procedure, shortened: as §2
[6] = tested on: YAC-1; test: (§3) In vivo effect on murine NK cell activity in isolated CBA/CaJ mice spleen cells and cytotoxicity measured against YAC-1 cells at a targetor ratio 50:1; assay type: functional, Mus musculus
Procedure, shortened: (§4)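 Female CBA/CaJ mice aged 6–8 weeks, two per group, received 150 mg/kg ip in 2% aqueous sodium bicarbonate as 75 mg/kg bid for one day; the placebo was vehicle. After 24 h, spleen cells were pooled and tested against YAC-1 targets in a 4-h 51Cr-release assay, in triplicate, at the stated effector:target ratio.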

[7] = organism: Mus musculus; test: Ability to activate CBA/CaJ Mice spleen cells to proliferate in vitro by measuring new DNA synthesis in a [3H]thymidine incorporation assay at 0.40 mM; assay type: functional; procedure, shortened: as §2
[8] = tested on: Semliki Forest virus; test: Effect against semliki forest virus infection in mice at an ip dose of 200 mg/kg; assay type: functional; details: route intraperitoneal; procedure, shortened: as §1
[9] = tested on: Semliki Forest virus; test: Effect against semliki forest virus infection in mice at an ip dose of 100 mg/kg; assay type: functional; details: route intraperitoneal; procedure, shortened: as §1
[10] = organism: Mus musculus; test: Ability to activate CBA/CaJ Mice spleen cells to proliferate in vitro by measuring new DNA synthesis in a [3H]thymidine incorporation assay at 0.05 mM; assay type: functional; procedure, shortened: as §2
[11] = tested on: YAC-1; test: (§5) In vivo effect on murine NK cell activity in isolated CBA/CaJ mice spleen cells and cytotoxicity measured against YAC-1 cells at a targetor ratio 100:1; assay type: functional, Mus musculus; procedure, shortened: as §4
[12] = tested on: Mus musculus; test: Effect against semliki forest virus infection in mice at an ip dose of 100 mg/kg; 0/12; assay type: functional; details: route intraperitoneal; procedure, shortened: as §1
[13] = tested on: Mus musculus; test: Effect against semliki forest virus infection in mice at an ip dose of 200 mg/kg.; assay type: functional; details: route intraperitoneal; procedure, shortened: as §1
[14] = tested on: YAC-1; test: In vivo effect on murine NK cell activity in isolated CBA/CaJ mice spleen cells and cytotoxicity measured against YAC-1 cells at a targetor ratio 50:1.; assay type: functional, Mus musculus; procedure, shortened: as §4
[15] = tested on: Mus musculus; test: Effect against semliki forest virus infection in mice at an ip dose of 100 mg/kg.; assay type: functional; details: route intraperitoneal; procedure, shortened: as §1
[16] = tested on: YAC-1; test: In vivo effect on murine NK cell activity in isolated CBA/CaJ mice spleen cells and cytotoxicity measured against YAC-1 cells at a targetor ratio 100:1.; assay type: functional, Mus musculus; procedure, shortened: as §4
[17] = tested on: Mus musculus; test: Effect against semliki forest virus infection in mice at an ip dose of 200 mg/kg; 2/11; assay type: functional; details: route intraperitoneal; procedure, shortened: as §1
[18] = tested on: Mus musculus; test: Effect against semliki forest virus infection in mice at an ip dose of 100 mg/kg; 4/9; assay type: functional; details: route intraperitoneal; procedure, shortened: as §1
[19] = tested on: Mus musculus; test: Effect against semliki forest virus infection in mice at an ip dose of 200 mg/kg''; 11/11; assay type: functional; details: route intraperitoneal; procedure, shortened: as §1
[20] = tested on: YAC-1; test: as §5; assay type: organism-based; details: mouse; procedure, shortened: as §4
[21] = tested on: YAC-1; test: as §3; assay type: organism-based; details: mouse; procedure, shortened: as §4
[22] = tested on: Semliki Forest virus; test: Effect against semliki forest virus infection in mice at an ip dose of 200 mg/kg; 9/12; assay type: functional; details: route intraperitoneal; procedure, shortened: as §1
[23] = tested on: Semliki Forest virus; test: Effect against semliki forest virus infection in mice at an ip dose of 200 mg/kg; 11/12; assay type: functional; details: route intraperitoneal; procedure, shortened: as §1
[24] = tested on: Semliki Forest virus; test: Effect against semliki forest virus infection in mice at an ip dose of 100 mg/kg; 11/12; assay type: functional; details: route intraperitoneal; procedure, shortened: as §1

| SMILES | Survivors [1] | CPM [2] | CPM [4] | CPM [5] | CPM [7] | Mean survival time [8] | Mean survival time [9] | CPM [10] | Mean survival time [13] | Cytotoxicity [14] | Mean survival time [15] | Cytotoxicity [16] | Cytotoxicity [20] | Cytotoxicity [21] | further results |
| --- | --- | --- | --- | --- | --- | --- | --- | --- | --- | --- | --- | --- | --- | --- | --- |
| Nc1nc(O)c2nc(S)n([C@@H]3O[C@H](CO)[C@@H](O)[C@H]3O)c2n1 | 50% | 3633 | 23092 | 3911 | 40690 | 7.5 days | 8 days | 5372 | – | – | – | – | – | – | Survivors [3]: 25%; % cytotoxicity [6]: 43.53%; % cytotoxicity [11]: 61.33% |
| Nc1nc2c(nc(Br)n2[C@@H]2O[C@H](CO)[C@@H](O)[C@H]2O)c(=O)[nH]1 | – | 5204 | 9199 | 4387 | 16771 | – | – | 4835 | 7.1 days | 31.33% | 7.7 days | 45.44% | – | – | Survivors [12]: 0%; Survivors [17]: 18% |
| Nc1nc(O)c2sc(=S)n(C3O[C@H](CO)[C@@H](O)[C@H]3O)c2n1 (stereo not given in full) | – | 3111 | 43779 | 4230 | 53493 | – | – | 15711 | >21 days | 28.89% | 7 days | 41.38% | – | – | Survivors [18]: 44%; Survivors [19]: 100% |
| Cn1c(=O)n(C2O[C@H](CO)[C@@H](O)[C@H]2O)c2nc(N)nc(O)c21 (stereo not given in full) | 50% | 2000 | 72000 | 6012 | 94100 | 6.3 days | 7.7 days | 35980 | – | – | – | – | 57.89% | 58.8% | Survivors [22]: 75% |
| Nc1nc2c(sc(=O)n2[C@@H]2O[C@H](CO)[C@@H](O)[C@H]2O)c(=O)[nH]1 [ISATORIBINE] | – | 2000 | 96680 | 12000 | 107000 | 6 days | 8 days | 54150 | – | – | – | – | 67.8% | 74.8% | Survivors [23]: 92%; Survivors [24]: 92% |
